Measurements taken from ChEMBL document CHEMBL3351225, “Design, synthesis, and structure-activity and structure-pharmacokinetic relationship studies of novel [6,6,5] tricyclic fused oxazolidinones leading to the discovery of a potent, selective, and orally bioavailable FXa inhibitor” (J Med Chem, 2014).
pIC50: −log10 of the molar value.

Columns and labels:
Plasma [1] = assay: Anticoagulant activity in citrated rabbit plasma assessed as drug concentration required to double plasma clotting time preincubated for 10 mins at 37 degC by coagulometry; type: functional, Oryctolagus cuniculus
Method in brief: (§1)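 Test compound or DMSO added to citrated rabbit plasma (3.8% sodium citrate, 10:90 v/v) and preincubated 10 min at 37 °C. PT and aPTT clotting times measured on a coagulometer with commercial kits. Activity expressed as the concentration needed to double plasma clotting time (CT2, μM).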

[2] = Plasma clearance in Sprague-Dawley rat at 4.5 mg/kg, iv; type: ADME, organism-based; set-up: dose 4.5 mg/kg, route intravenous
Method in brief: (§2)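 Male Sprague-Dawley rats, 200−220 g, four per group. Vehicle was 5% DMSO + 5% Tween-80 in 90% saline. The reference drug was given in 10% DMSO + 10% Tween-80 + 80% PEG400 (40% solution in saline). Serial retrobulbar vein samples were quantified by LC-MS. Parameters came from noncompartmental analysis of mean plasma concentrations.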

[3] = Oral bioavailability in Sprague-Dawley rat at 9 mg/kg; type: ADME, organism-based; settings: in vivo; method in brief: as §2
Plasma [4] = assay: Anticoagulant activity in citrated rabbit plasma assessed as activated partial thromboplastin time preincubated for 10 mins at 37 degC by coagulometry; type: functional, Oryctolagus cuniculus; method in brief: as §1
[5] = AUC (0 to infinity) in Sprague-Dawley rat at 4.5 mg/kg, iv; type: ADME, organism-based; set-up: time infinity, dose 4.5 mg/kg, route intravenous; settings: plasma; method in brief: as §2
[6] = AUC (0 to infinity) in Sprague-Dawley rat at 9 mg/kg, po; type: ADME, organism-based; set-up: time infinity, dose 9 mg/kg, route oral; settings: plasma; method in brief: as §2
[7] = Volume of distribution at steady state in Sprague-Dawley rat at 3 mg/kg, iv; type: ADME, organism-based; set-up: dose 3 mg/kg, route intravenous; settings: in vivo, read-out: Vdss; method in brief: as §2
[8] = AUC (0 to infinity) in Sprague-Dawley rat at 3 mg/kg, iv; type: ADME, organism-based; set-up: time infinity, dose 3 mg/kg, route intravenous; settings: plasma; method in brief: as §2
[9] = Plasma clearance in Sprague-Dawley rat at 3 mg/kg, iv; type: ADME, organism-based; set-up: dose 3 mg/kg, route intravenous; method in brief: as §2
[10] = Elimination half life in Sprague-Dawley rat at 10 mg/kg, po; type: ADME, organism-based; set-up: dose 10 mg/kg, route oral; settings: in vivo, read-out: beta t1/2 (converted); method in brief: as §2
[11] = Oral bioavailability in Sprague-Dawley rat at 10 mg/kg; type: ADME, organism-based; settings: in vivo; method in brief: as §2
Coagulation factor XI = Coagulation factor XI (Homo sapiens, UniProt P03951); assay: Inhibition of human factor 11a using S-2366 chromogenic substrate
Coagulation factor XI, sequence (P03951 19-387 limits assumed): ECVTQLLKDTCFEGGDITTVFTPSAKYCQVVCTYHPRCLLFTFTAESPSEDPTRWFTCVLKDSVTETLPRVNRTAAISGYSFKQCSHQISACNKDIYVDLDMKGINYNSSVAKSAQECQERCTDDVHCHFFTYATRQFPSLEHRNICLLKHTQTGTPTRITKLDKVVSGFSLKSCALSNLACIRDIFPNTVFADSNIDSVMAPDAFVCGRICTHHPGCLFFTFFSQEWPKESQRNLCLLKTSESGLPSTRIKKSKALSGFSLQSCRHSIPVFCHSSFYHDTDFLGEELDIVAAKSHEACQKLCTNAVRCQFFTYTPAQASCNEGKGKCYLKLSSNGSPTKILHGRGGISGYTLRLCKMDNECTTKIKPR
Coagulation factor XI, sequence (P03951 388-625 limits assumed): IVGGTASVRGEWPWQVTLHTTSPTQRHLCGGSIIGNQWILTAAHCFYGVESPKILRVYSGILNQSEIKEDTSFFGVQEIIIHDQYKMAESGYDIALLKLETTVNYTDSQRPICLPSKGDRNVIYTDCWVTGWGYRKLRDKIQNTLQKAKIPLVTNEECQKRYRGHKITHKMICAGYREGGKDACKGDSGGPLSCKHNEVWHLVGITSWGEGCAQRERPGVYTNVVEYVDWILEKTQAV
Method in brief: (§3)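 Human enzyme and inhibitor were premixed and preincubated, then the chromogenic substrate was added. Substrate levels: 300 μM S-2765 (FXa, trypsin); 200 μM S-2366 (FIIa); 2 mM S-2366 (FVIIa, FXIa). pNA release was monitored continuously at 405 nm for 20 min at 37 °C. IC50 was obtained by nonlinear regression.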

Coagulation factor VII = target: T1, Coagulation factor VII (Homo sapiens, UniProt P08709); assay: Inhibition of human factor 7a using S-2366 chromogenic substrate; method in brief: as §3
T1 sequence (P08709 whole entry): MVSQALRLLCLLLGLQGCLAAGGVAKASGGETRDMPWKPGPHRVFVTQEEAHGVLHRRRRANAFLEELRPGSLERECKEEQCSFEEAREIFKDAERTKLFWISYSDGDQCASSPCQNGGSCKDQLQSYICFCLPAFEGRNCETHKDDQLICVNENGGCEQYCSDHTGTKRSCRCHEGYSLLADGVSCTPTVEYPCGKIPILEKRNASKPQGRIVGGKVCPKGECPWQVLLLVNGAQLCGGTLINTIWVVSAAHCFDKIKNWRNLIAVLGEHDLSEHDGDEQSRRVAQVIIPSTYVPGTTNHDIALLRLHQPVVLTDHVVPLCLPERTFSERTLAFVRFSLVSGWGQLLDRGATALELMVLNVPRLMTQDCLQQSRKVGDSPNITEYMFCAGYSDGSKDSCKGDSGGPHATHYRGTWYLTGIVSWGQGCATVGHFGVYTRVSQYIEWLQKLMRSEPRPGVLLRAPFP

Prothrombin = Prothrombin (Homo sapiens, UniProt P00734); assay: Inhibition of human factor 2a using L-pyro-Glu-Pro-ArgpNA, S-2366 chromogenic substrate; method in brief: as §3
Coagulation factor X = Coagulation factor X (Homo sapiens, UniProt P00742); assay: Inhibition of human factor 10a using N-Z-D-Arg-Gly-Arg-pNA, S-2765 chromogenic substrate
Coagulation factor X, sequence (P00742 41-179 limits assumed): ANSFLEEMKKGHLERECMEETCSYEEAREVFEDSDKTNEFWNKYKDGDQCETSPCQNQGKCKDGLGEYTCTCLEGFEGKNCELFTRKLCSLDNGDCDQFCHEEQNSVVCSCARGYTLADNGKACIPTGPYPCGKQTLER
Coagulation factor X, sequence (P00742 235-488 limits assumed): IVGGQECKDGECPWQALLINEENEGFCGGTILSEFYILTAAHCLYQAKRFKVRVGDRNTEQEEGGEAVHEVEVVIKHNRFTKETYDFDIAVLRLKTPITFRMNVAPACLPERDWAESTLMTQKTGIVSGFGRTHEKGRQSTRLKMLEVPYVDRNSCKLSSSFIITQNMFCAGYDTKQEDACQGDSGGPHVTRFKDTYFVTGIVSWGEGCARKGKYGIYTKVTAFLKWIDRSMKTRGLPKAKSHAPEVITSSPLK

Trypsin = Trypsin (Homo sapiens, UniProt P07477+P07478+P35030); assay: Inhibition of human trypsin using N-Z-D-Arg-Gly-Arg-pNA, S-2765 chromogenic substrate; type: protein assay; method in brief: as §3
Coagulation factor IX = Coagulation factor IX (Homo sapiens, UniProt P00740); assay: Inhibition of human factor 9a using CH3SO2-(D)CHG Gly-Arg-pNA, Biophen-CS51 chromogenic substrate
Coagulation factor IX, sequence (P00740 47-191 limits assumed): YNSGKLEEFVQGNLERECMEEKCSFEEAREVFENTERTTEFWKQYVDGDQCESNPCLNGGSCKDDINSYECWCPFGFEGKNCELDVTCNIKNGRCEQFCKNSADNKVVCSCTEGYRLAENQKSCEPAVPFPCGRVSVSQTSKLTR
Coagulation factor IX, sequence (P00740 227-461 limits assumed): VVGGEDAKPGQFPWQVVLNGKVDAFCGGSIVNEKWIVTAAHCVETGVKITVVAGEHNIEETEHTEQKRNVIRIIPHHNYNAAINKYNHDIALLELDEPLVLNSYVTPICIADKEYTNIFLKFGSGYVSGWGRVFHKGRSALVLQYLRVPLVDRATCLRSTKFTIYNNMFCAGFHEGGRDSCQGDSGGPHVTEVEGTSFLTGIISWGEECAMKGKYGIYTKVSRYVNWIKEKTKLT

[12] = Elimination half life in Sprague-Dawley rat at 3 mg/kg, iv; type: ADME, organism-based; set-up: dose 3 mg/kg, route intravenous; settings: in vivo, read-out: beta t1/2 (converted); method in brief: as §2
[13] = AUC (0 to infinity) in Sprague-Dawley rat at 10 mg/kg, po; type: ADME, organism-based; set-up: time infinity, dose 10 mg/kg, route oral; settings: plasma; method in brief: as §2
[14] = Cmax in Sprague-Dawley rat at 10 mg/kg, po; type: ADME, organism-based; set-up: dose 10 mg/kg, route oral; settings: in vivo; method in brief: as §2
[15] = Tmax in Sprague-Dawley rat at 10 mg/kg, po; type: ADME, organism-based; set-up: dose 10 mg/kg, route oral; settings: in vivo; method in brief: as §2
[16] = Cmax in Sprague-Dawley rat at 9 mg/kg, po; type: ADME, organism-based; set-up: dose 9 mg/kg, route oral; settings: in vivo; method in brief: as §2
[17] = Tmax in Sprague-Dawley rat at 9 mg/kg, po; type: ADME, organism-based; set-up: dose 9 mg/kg, route oral; settings: in vivo; method in brief: as §2
[18] = Elimination half life in Sprague-Dawley rat at 4.5 mg/kg, iv; type: ADME, organism-based; set-up: dose 4.5 mg/kg, route intravenous; settings: in vivo, read-out: beta t1/2 (converted); method in brief: as §2
[19] = Volume of distribution at steady state in Sprague-Dawley rat at 4.5 mg/kg, iv; type: ADME, organism-based; set-up: dose 4.5 mg/kg, route intravenous; settings: in vivo, read-out: Vdss; method in brief: as §2
[20] = Elimination half life in Sprague-Dawley rat at 9 mg/kg, po; type: ADME, organism-based; set-up: dose 9 mg/kg, route oral; settings: in vivo, read-out: beta t1/2 (converted); method in brief: as §2
[21] = Tmax in Sprague-Dawley rat at 3 mg/kg, po; type: ADME, organism-based; set-up: dose 3 mg/kg, route oral; settings: in vivo
[22] = Plasma clearance in Beagle dog at 0.5 mg/kg, iv; type: ADME, organism-based, Canis lupus familiaris; set-up: dose 0.5 mg/kg, route intravenous
Method in brief: (§4)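 Male dogs, three per group. Dosed orally at 1 mg/kg or by intravenous infusion at 0.5 mg/kg. Vehicle was 5% DMSO + 5% Tween-80 in 90% saline, or 10% DMSO + 10% Tween-80 + 80% PEG400 for the reference drug. Foreleg blood samples were quantified by LC-MS. Parameters came from noncompartmental analysis of mean plasma concentrations.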

Rattus norvegicus [23] = assay: Antithrombotic activity in rat model of arteriovenous shunt-induced thrombosis assessed as reduction in thrombus formation dosed orally 60 mins before shunt opening; settings: po
[24] = AUC (0 to infinity) in Beagle dog at 0.5 mg/kg, iv; type: ADME, organism-based, Canis lupus familiaris; set-up: time infinity, dose 0.5 mg/kg, route intravenous; settings: plasma; method in brief: as §4
[25] = Oral bioavailability in Sprague-Dawley rat at 3 mg/kg; type: ADME, organism-based; settings: in vivo
Rattus norvegicus [26] = assay: Induction of tail bleeding in rat assessed as prolongation of bleeding time dosed orally 60 mins before surgery; type: organism-based; settings: in vivo, po, 1 h
Method in brief: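 Anesthetized rats were dosed orally with compound suspended in 0.5% CMC-Na, or vehicle, 60 min before the tail was transected 4 mm from the tip. The tail was immersed vertically in saline at 37 °C. Bleeding time was taken as the point when flow ceased for >30 s, with a 30 min maximum.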

[27] = Tmax in Beagle dog at 1 mg/kg, po; type: ADME, organism-based, Canis lupus familiaris; set-up: dose 1 mg/kg, route oral; settings: in vivo; method in brief: as §4
[28] = Cmax in Sprague-Dawley rat at 3 mg/kg, po; type: ADME, organism-based; set-up: dose 3 mg/kg, route oral; settings: in vivo
[29] = Cmax in Beagle dog at 1 mg/kg, po; type: ADME, organism-based, Canis lupus familiaris; set-up: dose 1 mg/kg, route oral; settings: in vivo; method in brief: as §4
[30] = Volume of distribution at steady state in Beagle dog at 0.5 mg/kg, iv; type: ADME, organism-based, Canis lupus familiaris; set-up: dose 0.5 mg/kg, route intravenous; settings: in vivo, read-out: Vdss; method in brief: as §4
[31] = AUC (0 to infinity) in Sprague-Dawley rat at 3 mg/kg, po; type: ADME, organism-based; set-up: time infinity, dose 3 mg/kg, route oral; settings: plasma
Rattus norvegicus [32] = assay: Antithrombotic activity in rat model of FeCl3-induced venous thrombosis assessed as reduction in thrombus formation dosed orally 60 mins before thrombus formation; settings: po
[33] = Oral bioavailability in Beagle dog at 1 mg/kg; type: ADME, organism-based, Canis lupus familiaris; settings: in vivo; method in brief: as §4
[34] = Elimination half life in Beagle dog at 0.5 mg/kg, iv; type: ADME, organism-based, Canis lupus familiaris; set-up: dose 0.5 mg/kg, route intravenous; settings: in vivo; method in brief: as §4
[35] = AUC (0 to infinity) in Beagle dog at 1 mg/kg, po; type: ADME, organism-based, Canis lupus familiaris; set-up: time infinity, dose 1 mg/kg, route oral; settings: plasma; method in brief: as §4
[36] = Elimination half life in Beagle dog at 1 mg/kg, po; type: ADME, organism-based, Canis lupus familiaris; set-up: dose 1 mg/kg, route oral; settings: in vivo; method in brief: as §4
[37] = Elimination half life in Sprague-Dawley rat at 3 mg/kg, po; type: ADME, organism-based; set-up: dose 3 mg/kg, route oral; settings: in vivo, read-out: beta t1/2 (converted)

SMILES	Activity (Plasma [1]) [µM]	clearance [2] [mL/min/kg]	bioavailability [3] [%]	2aPTT (Plasma [4]) [µM]	AUC(0-inf) [5] [ng·h/mL]	AUC(0-inf) [6] [ng·h/mL]	Vd [7] [L/kg]	AUC(0-inf) [8] [ng·h/mL]	clearance [9] [mL/min/kg]	half-life [10] [h]	bioavailability [11] [%]	pIC50 (Coagulation factor XI)	pIC50 (Coagulation factor VII)	pIC50 (Prothrombin)	pIC50 (Coagulation factor X)	IC50 (Trypsin) [µM]	pIC50 (Coagulation factor IX)	half-life [12] [h]	AUC(0-inf) [13] [ng·h/mL]	Cmax [14] [ng/mL]	other results
O=C(NC[C@@H]1OC(=O)N2c3ccc(N4CCCCC4=O)cc3OC[C@@H]12)c1ccc(Cl)s1	0.42	2.28	42	1.63	33600	28500															
O=C(NC[C@@H]1OC(=O)N2c3ccc(N4CCOCC4=O)cc3NC[C@@H]12)c1ccc(Cl)s1	0.48			0.43			0.199	5700	9.22	1.52	6.8	< 4.00	< 4.00	< 4.00	8.30	> 100	< 4.00	0.86	1350	565	Tmax [15]: 0.44 h
CS(=O)(=O)c1ccccc1-c1ccc2c(c1)OC[C@H]1[C@H](CNC(=O)c3ccc(Cl)s3)OC(=O)N21	5.88	1.72	27.3	4.65	43900	24500									7.42						Cmax [16]: 6760 ng/mL; Tmax [17]: 1 h; half-life [18]: 0.88 h; Vd [19]: 0.169 L/kg; half-life [20]: 1.43 h
O=C(NC[C@H]1CN(c2ccc(N3CCOCC3=O)cc2)C(=O)O1)c1ccc(Cl)s1 [RIVAROXABAN]	0.4			0.32			0.19	9980	5.05									1.27			Tmax [21]: 0.88 h; clearance [22]: 10 mL/min/kg; ED50 (Rattus norvegicus [23]): 3.72 mg/kg; AUC(0-inf) [24]: 916 ng·h/mL; bioavailability [25]: 21.3%; Activity (Rattus norvegicus [26]): Dose-dependent effect; Tmax [27]: 0.7 h; Cmax [28]: 850 ng/mL; Cmax [29]: 333 ng/mL; Vd [30]: 2.8 L/kg; AUC(0-inf) [31]: 2260 ng·h/mL; ED50 (Rattus norvegicus [32]): 4.86 mg/kg; bioavailability [33]: 68%; half-life [34]: 2.4 h; AUC(0-inf) [35]: 1000 ng·h/mL; half-life [36]: 1.8 h; half-life [37]: 2.9 h
O=C(NC[C@@H]1OC(=O)N2c3ccc(N4CCOCC4=O)cc3SC[C@@H]12)c1ccc(Cl)s1	0.58			0.33			0.574	5700	8.82	3.15	7.4	< 4.00	< 4.00	< 4.00	8.60	> 100	< 4.00	0.89	1480	167	Tmax [15]: 4 h
